High-throughput results deposited in PubChem BioAssay by several laboratories.
PLK1 inh: inhibitors of human PLK1 kinase; P53350; recombinant PLK1 kinase, TR-FRET peptide phosphorylation; inhibition, % at 10 µM; hit rate 0.53% among 97,000; AID 619;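 active means inhibition of 50% or more in the single-concentration screen; inactive means inhibition below 50%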;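 further: 0% = DMSO max control and 100% = H-89 dihydrochloride min control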
Target sequence (P53350 whole entry, looked up): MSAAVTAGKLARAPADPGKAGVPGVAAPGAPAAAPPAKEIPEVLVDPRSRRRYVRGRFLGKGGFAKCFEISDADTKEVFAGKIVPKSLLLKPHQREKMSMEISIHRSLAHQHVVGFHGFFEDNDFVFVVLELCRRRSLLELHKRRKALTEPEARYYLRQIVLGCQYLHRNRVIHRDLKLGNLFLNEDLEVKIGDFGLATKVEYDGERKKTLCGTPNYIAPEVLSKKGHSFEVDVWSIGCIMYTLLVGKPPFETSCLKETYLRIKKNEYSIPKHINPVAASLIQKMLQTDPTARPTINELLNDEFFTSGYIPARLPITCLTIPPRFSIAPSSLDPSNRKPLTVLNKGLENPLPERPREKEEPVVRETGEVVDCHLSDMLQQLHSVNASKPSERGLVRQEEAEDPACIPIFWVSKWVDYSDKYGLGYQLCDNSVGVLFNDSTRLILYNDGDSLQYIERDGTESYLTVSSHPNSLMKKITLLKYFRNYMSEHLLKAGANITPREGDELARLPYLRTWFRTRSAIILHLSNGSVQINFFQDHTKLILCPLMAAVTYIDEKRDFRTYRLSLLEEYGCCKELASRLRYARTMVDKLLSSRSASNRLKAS
Rev-RRE block: inhibitors of HIV-1 Rev-RRE RNA interaction; P05866; Rev peptide-RRE RNA binding, FRET; inhibition, % at 8 µM; hit rate 0.79% among 97,000;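 active means inhibition above the screen-wide mean plus 3 SD, cut at about 35% in these data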;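 further: 0% = median DMSO wells and 100% = median Neomycin B control wells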
Target sequence (P05866 whole entry, looked up): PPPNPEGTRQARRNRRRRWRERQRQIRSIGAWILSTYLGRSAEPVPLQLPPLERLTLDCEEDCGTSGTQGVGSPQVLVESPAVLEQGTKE
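Test system: Cy5-tagged RRE RNA duplex with fluorescein-tagged Rev peptide | Read-out: % inhibition of FRET ratio versus controls | Probe or stimulus: Labelled Rev peptide | Incubation: 5 min RNA-compound premix plus 15 min binding step, 25 °C | Technique: FRET fluorescence readout | Benchmarks: DMSO low control, neomycin B high control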
EphB4 antag: EphB4-ephrin-B2 interaction antagonism; hit rate 0.15% among 97,000; P54760; inhibition, % at 7 µM; EphB4 LBD / TNYL-RAW-Alexa532 peptide, fluorescence polarization;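 active means inhibition above the screen-wide mean inhibition plus 3 SD, cut at about 15% in these data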;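 further: 0% = DMSO wells and 100% = excess unlabeled TNYL-RAW peptide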
PLK1 PBD inh: inhibitors of human Plk1 polo box domain binding. P53350. Plk1 PBD phosphopeptide binding, fluorescence polarization. inhibition, %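 (tested at about 20 µM)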. hit rate 0.13% among 97,000. AID 693; in the data active means inhibition above about 34%, passing the limit was not always enough
PTPN22 act: activators of human LYP (PTPN22) phosphatase. Q9Y2R2. recombinant LYP, DiFMUP fluorescence; 0 = plate median, 100 = signal doubled. activation, % at 2 µM. hit rate 0.11% among 96,000. AID 697;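 active means activation at 2 µM above a set limit, the mean plus 5 SD, cut at about 37% in these data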
PTPN22 inh 2: blocks human PTPN22 phosphatase activity. hit rate 0.21% among 96,000. inhibition, % at 2 µM. recombinant LYP catalytic domain, DiFMUP fluorescence;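 active means inhibition at 2 µM at or above a set limit, the screen mean plus 3 SD, cut at about 24% in these data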;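 further: 0% = DMSO with enzyme and 100% = enzyme fully blocked by orthovanadate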
PBD redox DR: redox cycling H2O2 generation counter-screen for Plk1 PBD | EC50, µM | AID 876 | 120 tested, under 10 active | DTT | shares compounds with PLK1 PBD inh; call rule not given here
* marks the source's active call; other numbers are inactive results; nt = not tested or not shown; [ ] = remark or other dose. The list is not random: actives were taken first. Their share in the collection is about 2%.

SMILES	PLK1 inh	Rev-RRE block	EphB4 antag	PLK1 PBD inh	PTPN22 act	PTPN22 inh 2	PBD redox DR
O=C(CC1C(=O)NCCN1C(=S)Nc1ccccc1)Nc1ccc2c(c1)OCCO2 (stereo not given)	-1.1	2.8	3.7	43.3*	-2.1	6.1	>50
Cc1cc2oc(=O)c3c(c2cc1OCc1nn[nH]n1)CCCC3	-12.9	4.3	-1.8	-4.3	2.7	-4.2	nt
COc1ccc(CNCC(O)(c2ccc(Cl)cc2)c2ccc(Cl)cc2)cc1	44.1	16.1	1.4	-10.6	-4.1	7.2	nt
COc1cc(OC)c(NC2=NCCCCC2)cc1Cl	-6.9	0.8	-2.9	-18.4	1.0	-1.9	nt
CCOc1cccc(N2C(=O)CC(N3CCN(c4nc5ccccc5s4)CC3)C2=O)c1 (stereo not given)	-9.8	10.6	10.3	18.3	-4.6	3.7	nt
COc1ccc(N2CCN(C(=O)CSc3nc4c(c(=O)n(C)c(=O)n4C)n3C(C)C)CC2)cc1	-13.2	-0.6	-3.8	-16.9	1.6	0.8	nt
O=C(O)c1ccccc1C(=O)Nc1n[nH]c(=S)s1	-1.7	8.4	1.2	-17.5	-8.0	6.0	nt
O=C(CC1C(=O)NCCN1C(=O)Nc1ccccc1)Nc1ccc2c(c1)OCO2 (stereo not given)	-5.6	11.1	2.9	8.3	2.5	-4.7	nt
Cc1ccc(NC2=C/C(=N\S(=O)(=O)c3cccs3)c3ccccc3C2=O)c(C)c1	4.5	4.0	5.1	61.9*	-3.2	2.8	>50
Cc1ccc(C(=O)c2c[nH]c(C(=O)NCCCN3CCOCC3)c2)cc1	-3.0	3.1	5.0	57.8*	-4.6	8.3	>50
CN(C)c1ccc(C(=O)Nc2nc3c(s2)CCCC3)cc1	-2.6	4.4	0.6	45.7*	-17.1	15.1	>50
CCC(=O)Nc1ccc(-c2nnc(SCC(=O)Nc3nccs3)n2C)cc1	19.0	-4.2	-1.0	47.2*	11.8	-14.4	>50
Cc1ccccc1Oc1ncnc2oc(-c3ccccc3)cc12	-7.0	15.9	-9.1	68.5*	3.2	0.1	>50
O=C(NCc1cccnc1)c1cc2ccccc2oc1=O	-8.1	9.1	-9.5	-27.9	2.8	-2.5	nt
CCOCC(=O)Nc1nc2c(s1)C(=O)CC(C)(C)C2	41.4	2.6	-4.9	10.3	-5.6	4.0	nt
O=C(CN1C(=O)c2ccccc2C1=O)N1CCN(c2nnc(-c3ccccc3)c3ccccc23)CC1	-13.2	-0.9	-5.0	47.3*	-8.7	8.3	>50
COc1ccc(Cn2c(=O)sc3ccccc32)cc1	-6.0	9.9	-5.1	54.5*	-8.2	5.9	>50
CC(C)Sc1nc(N2CCOCC2)c2c(c1C#N)CC(C)(C)N(C)C2	7.8	1.2	-6.1	48.0*	1.7	0.9	>50
CCC(=O)N1CCN(c2nc(C)nc3sc(C)c(C)c23)CC1	3.6	-1.8	-8.7	-0.3	-1.1	0.4	nt
O=C(NCCCO)c1ccc2[nH]c3c(c2c1)CCCC3	-7.1	3.4	-5.1	-7.5	-2.7	4.7	nt
Fc1cc(Br)ccc1NC(=S)NCCc1ccccc1	-15.9	6.6	4.3	-1.5	1.6	0.5	nt
O=[N+]([O-])c1ccc(Oc2cccc(Br)c2)c2ccncc12	5.2	15.4	1.4	-7.2	24.2	-27.5	nt
O=C(CSc1nnc2scc(-c3ccccc3)n12)Nc1nsc(-c2ccccc2)n1	-10.2	3.9	-0.7	-13.5	-16.6	12.0	nt
COc1ccc(C2=NN3C(C2)c2ccccc2OC32C(=O)N(C)c3ccccc32)cc1 (stereo not given)	-12.0	6.6	-7.3	3.2	-9.3	14.0	nt
COc1cc2cc(C(c3nnnn3C3CCCC3)N3CCCCC3)c(=O)[nH]c2cc1OC (stereo not given)	-10.7	9.7	4.3	-7.7	-6.9	4.9	nt
SMILES	PLK1 inh	Rev-RRE block	EphB4 antag	PLK1 PBD inh	PTPN22 act	PTPN22 inh 2	PBD redox DR
CCOC(=O)c1ccc(Oc2c(C)oc3c(CN4CCN(C)CC4)c(O)ccc3c2=O)cc1	-2.4	4.5	2.5	-24.7	-1.8	1.2	nt
CCC(C)(C)NC(=O)C(c1ccco1)N(C(=O)Cn1nnc2ccccc21)c1ccc2c(c1)OCO2 (stereo not given)	0.0	5.6	1.3	16.1	0.3	-2.1	nt
Cc1ccccc1NC(=O)Cn1c(C)nc2ccc(N)cc2c1=O	-12.9	7.3	-5.8	23.8	-1.7	3.5	nt
COc1cc(S(=O)(=O)N2CCCCCC2)ccc1-n1cnnn1	-2.5	-5.4	2.2	38.2*	5.3	-2.2	>50
COc1ccc(CC2NCCC3(O)CCCCC23)cc1 (stereo not given)	-15.6	2.9	-3.0	39.2*	-1.2	0.2	>50
Cc1ccc2cc(C(c3nnnn3C3CCCC3)N3CCN(c4ccccc4)CC3)c(=O)[nH]c2c1 (stereo not given)	-4.6	0.9	-4.5	60.7*	-12.6	11.6	>50
Cc1ccc(C(=O)Nc2cnc3sc(C)nn3c2=O)cc1	-14.9	6.8	0.7	33.6*	-0.1	-1.1	>50
Cn1c(=O)c(NCCO)c2c3c(cccc31)C(=O)c1ccccc1-2	-194.2	141.6*[fluorescence artefact?]	30.9*[fluorescence artefact?]	95.8*	3.8	-8.7	>50
Cc1ccccc1-n1c(SCc2c(C)noc2C)nnc1-c1ccncc1	2.1	7.4	-0.6	0.1	-2.3	-2.1	nt
Cc1cc(S(=O)(=O)Nc2ccccc2C(=O)O)ccc1Cl	-14.1	1.0	-10.1	-1.5	2.7	-5.6	nt
O=C1CCC(C(=O)O)(c2ccccc2)C1 (stereo not given)	-9.0	10.7	-2.6	45.6*	8.3	-7.9	>50
Cc1oc2c(c1C(=O)c1ccccc1)C(=O)C(=O)c1ccccc1-2	-0.3	4.4	5.2	123.7*	2.0	-0.6	>50
CC(=O)N1CCc2cc(Br)cc(S(=O)(=O)NCc3ccccn3)c21	-4.2	1.8	-0.3	55.5*	-6.5	5.9	>50
C=CCSc1nccc(-c2cc(Cl)sc2Cl)n1	-2.1	18.7	0.5	45.8*	-8.3	7.8	>50
Cn1c(-c2cc3ccc(OC(=O)C(C)(C)C)cc3oc2=O)nc2ccccc21	-13.9	2.2	6.6	37.2*	1.0	1.7	>50
Cc1nnc(NC(=O)CSc2nc3c(c(=O)n2C)SC(C)C3)s1 (stereo not given)	-6.4	4.2	-8.2	13.2	4.3	-5.4	nt
CN(CC(=O)N1CC(=O)N(CCc2ccccc2)C(=O)C1)S(=O)(=O)c1cccc2nsnc12	-13.6	4.4	0.1	-13.4	0.5	-0.6	nt
Clc1ccc(Oc2ncnc3oc(-c4ccccc4)cc23)cc1	-38.6	13.2	4.2	-7.3	-3.6	7.5	nt
Cc1ccc(Cl)cc1NC1=C/C(=N\S(=O)(=O)c2cccs2)c2ccccc2C1=O	-2.2	4.5	1.0	-17.2	-0.9	0.9	nt
CCCc1nc2sc3c(c2c(=O)n1NC(=O)CCC(=O)O)CCCC3	-5.4	3.3	-6.4	46.0*	-6.9	10.2	>50
Cc1ccccc1NS(=O)(=O)c1cc(C(=O)NCc2ccco2)ccc1C	-2.7	3.6	0.8	38.1*	-7.7	6.4	>50
Fc1ccc(Cn2nnnc2CN2CCN(C3CCCC3)CC2)cc1	-4.7	-0.9	5.4	45.2*	7.1	-10.0	>50
